Source: PubChem (Johns Hopkins Ion Channel Center)
hERG rescue – hERG rescue from dofetilide block, primary screen, cell-based, CHO-hERG, FluxOR thallium flux, dofetilide IC70. Voltage-gated inwardly rectifying potassium channel KCNH2 (Homo sapiens), Q12809. dofetilide IC70 present. activation (rescue from dofetilide block), less the hit threshold, % at 10 µM. 310,000 compounds, 0.51% hits. AID 1511, 2009;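 active means activation above the mean of controls blocked by dofetilide plus 5 SD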;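 further: thallium influx through hERG after potassium depolarization seen as dye fluorescence rise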
KCNQ1 act – potentiators or activators of KCNQ1 channel, primary screen, cell-based, thallium flux, high-throughput. Potassium voltage-gated channel subfamily KQT member 1 (Homo sapiens), P51787. CHO-K1 KCNQ1, thallium flux FluxOR fluorescence; hits give high values. B-score at 10 µM. 310,000 compounds, 0.35% hits;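 active means fluorescence ratio B-score, a plate-corrected score, at least three library SD, with initial intensity B-score within 5 SD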
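Assay system: CHO-K1 cells stably expressing KCNQ1; Medium: assay buffer with matched DMSO; Also added: K+/Tl+ depolarizing stimulus; Dosing: single dose; Timing: dye 90 min, compound 20 min, room temperature; Measured by: kinetic FluxOR thallium fluorescence, 10-s 1-Hz baseline, 110-s post-stimulus read; Read-out: peak-minus-minimum fluorescence over initial fluorescence, negative-control normalized, B-scored.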
KCNK3 block – human KCNK3 channel inhibitors, primary screen, CHO cells, FluxOR thallium flux, B-score. B-score at 10 µM. 340,000 compounds, 0.84% hits. Potassium channel subfamily K member 3 (Homo sapiens), O14649. FluxOR fluorescence; hits give low values;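 active means B-score under library mean minus 4 SD, starting fluorescence ratio at most library mean plus 5 SD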;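 further: more negative B-score means stronger inhibition of thallium flux through KCNK3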
KCNK9 block – KCNK9 potassium channel inhibitors, primary screen, HEK293 cells, thallium flux; Potassium channel subfamily K member 9 (Homo sapiens), Q9NPC2; FluxOR thallium flux fluorescence; hits give low values; B-score at 10 µM; 310,000 compounds, 1.2% hits; AID 488922, 2010;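 active means ratio B-score over 3 SD below the library mean, with starting fluorescence within 5 SD of its mean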;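 further: negative B-score means less thallium flux so channel inhibition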
Kir21 inh – inhibitors of mouse Kir2.1 inward-rectifier potassium channel; B-score at 10 µM; Inward rectifier potassium channel 2 (Mus musculus), P35561; AID 1672, 2009; HEK293-Kir2.1, FluxOR thallium flux fluorescence; hits give low values; 310,000 compounds, 0.85% hits;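 active means fluorescence ratio B-score at or below minus 3 SD of library scores, with starting-brightness B-score within 2 SD, cut at about -4.2 in these data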;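 further: channel flux triggered by added potassium and thallium sulfate stimulus; B-score of peak minus minimum fluorescence over baseline after thallium stimulus; more negative B-score means stronger Kir2.1 block with less thallium influx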
Target sequence (P35561 whole entry, looked up): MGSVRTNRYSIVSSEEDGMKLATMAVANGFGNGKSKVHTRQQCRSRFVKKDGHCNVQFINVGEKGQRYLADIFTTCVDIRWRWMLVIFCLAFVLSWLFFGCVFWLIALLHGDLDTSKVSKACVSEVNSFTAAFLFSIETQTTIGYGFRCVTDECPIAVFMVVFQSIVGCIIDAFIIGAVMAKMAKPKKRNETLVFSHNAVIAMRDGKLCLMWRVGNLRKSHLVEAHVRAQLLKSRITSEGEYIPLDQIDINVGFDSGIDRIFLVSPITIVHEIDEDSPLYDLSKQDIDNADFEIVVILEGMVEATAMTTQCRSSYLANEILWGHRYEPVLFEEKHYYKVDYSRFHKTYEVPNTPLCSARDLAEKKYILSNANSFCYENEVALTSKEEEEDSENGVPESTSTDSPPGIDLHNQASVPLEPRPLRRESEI
KCNQ1 block – inhibitors of human KCNQ1 channel, primary screen, cell-based, thallium flux, high-throughput; 310,000 compounds, 1.3% hits; B-score at 10 µM; CHO-K1 KCNQ1, FluxOR thallium flux fluorescence; hits give high values;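 active means compounds whose thallium flux B-score, printed positive for inhibition, exceeds three library SD while starting fluorescence stays within three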;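 further: channel opened by potassium depolarization with thallium stimulus after 20 min compound exposure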
KCNQ1 block val – KCNQ1 potassium channel inhibitors, confirmation, cell-based, Tl flux, duplicate; KCNQ1 cell line, FluxOR thallium flux fluorescence; shares compounds with KCNQ1 block; 1,600 compounds, 93% hits; inhibition, % at 10 µM;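 active means primary screen active, with duplicate mean exceeding buffer control mean plus 3 SD of buffer wells, cut at about 28% in these data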
CHO Tl flux – thallium flux effects in parental CHO cells, counter-screen for KCNQ1 inhibitor project, cell-based, Tl flux. shares compounds with KCNQ1 block. parental CHO-K1, FluxOR thallium flux fluorescence ratio; hits give low values; zero means no signal rise above baseline. fluorescence ratio (Tl flux) at 10 µM. 1,600 compounds, 21% hits;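 active means mean of duplicate thallium-flux fluorescence ratios in parental host cells more than 5 SD below the buffer control mean, cut at about 0.38 in these data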;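 further: ratio is peak minus minimum fluorescence divided by baseline fluorescence; actives read low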
KCNQ2 inh – KCNQ2 channel inhibition, selectivity assay for KCNQ1 inhibitor project, cell-based; inhibition, % at 10 µM; AID 651746, 2012; 1,600 compounds, 71% hits; shares compounds with KCNQ1 block; KCNQ2 cells, FluxOR thallium flux fluorescence;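 active means mean percent inhibition of the KCNQ2 thallium signal more than 5 SD above the buffer-only control wells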;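 further: KCNQ2 expressed in CHO cells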
KCNQ1-KCNE1 inh – KCNQ1/KCNE1 channel inhibition, selectivity assay for KCNQ1 inhibitor project, CHO-K1 cells, thallium flux, FluxOR | shares compounds with KCNQ1 block | FluxOR thallium flux fluorescence | inhibition, % at 10 µM | 1,600 compounds, 77% hits;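 active means mean percent inhibition of duplicate wells above the buffer-only control mean plus 3 SD of those controls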
Large screens that a line does not name were inactive (follow-up assays come after a bar, where shown). An excerpt weighted towards active compounds, which were near 3.8% of everything screened.

CCOC(=O)C1=C(C)Nc2nnnn2C1c1ccccc1Cl (stereo not drawn)	none (no result: hERG rescue, KCNQ1 act, KCNK9 block, Kir21 inh, KCNQ1 block)
O=C(Nc1nc(-c2ccccc2)c(C(=O)c2ccccc2)s1)c1ccc(S(=O)(=O)N2CCCC2)cc1	KCNQ1 block 8 | KCNQ1 block val 78.0 | CHO Tl flux inactive | KCNQ2 inh 62.7% | KCNQ1-KCNE1 inh 96.0%
c1ccc2c(c1)ncn2-c1ncnc2sc3c(c12)CCCC3	none
CCOC(=O)Nc1ccc2c(c1)N(C(=O)CN1CCN(C)CC1)c1ccccc1S2	KCNQ1 block 9 | KCNQ1 block val inactive | CHO Tl flux inactive | KCNQ2 inh inactive | KCNQ1-KCNE1 inh 57%
COc1ccc(C(=O)/C=C/c2ccc(OCc3ccccc3)cc2)cc1CSCC(=O)O	none
Oc1ccc2nnc3c(Br)cnn3c2c1	KCNQ1 block 24 | KCNQ1 block val active | CHO Tl flux 0.042 | KCNQ2 inh inactive | KCNQ1-KCNE1 inh inactive
CC1=C(Nc2ccc(C(=O)O)cc2)C(=O)c2ccccc2C1=O	none
O=C(Nc1ccc(N2CCCCC2)c(Cl)c1)c1ccc2c(c1)OCCO2	KCNQ1 block 9 | KCNQ1 block val 86 | CHO Tl flux inactive | KCNQ2 inh 98% | KCNQ1-KCNE1 inh 120%
O=S(=O)(NCCSc1ccc(Cl)cc1)c1ccc(F)cc1	none
COc1c(S(=O)(=O)N2CCN(C)CC2)ccc(Cl)c1Cl	KCNQ1 block 7 | KCNQ1 block val inactive | CHO Tl flux inactive | KCNQ2 inh inactive | KCNQ1-KCNE1 inh 56%
CCN1CCN(CCNC(=O)c2ccc3nc(-c4cccc(C)c4)c(-c4cccc(C)c4)nc3c2)CC1	KCNQ1 block 8 | KCNQ1 block val 76.0 | CHO Tl flux 0.315 | KCNQ2 inh 91.3% | KCNQ1-KCNE1 inh 162.5%
Cc1c(Cl)cccc1NC(=S)NCCc1ccc(Cl)cc1	KCNQ1 block 15 | KCNQ1 block val 73 | CHO Tl flux inactive | KCNQ2 inh 79% | KCNQ1-KCNE1 inh 51%
CCC1CCCCN1C(=O)c1cc(COc2ccc3ncccc3c2)on1 (stereo not drawn)	KCNK3 block -9, KCNQ1 block 12 | KCNQ1 block val 124 | CHO Tl flux inactive | KCNQ2 inh 86% | KCNQ1-KCNE1 inh 112%
O=C(CN(C(=O)c1csnn1)c1ccc(F)cc1)NCCc1ccccc1	none
Cc1cccc(N2CCN(C(=O)c3noc4c3COc3ccc(C)cc3-4)CC2C)c1 (stereo not drawn)	KCNQ1 block 10 | KCNQ1 block val 88 | CHO Tl flux inactive | KCNQ2 inh 98% | KCNQ1-KCNE1 inh 112%
O=S(=O)(c1ccccc1)N1c2cc(Cl)ccc2Oc2nc3ccccc3nc21	KCNQ1 block 8 | KCNQ1 block val 109 | CHO Tl flux 0.36 | KCNQ2 inh 100% | KCNQ1-KCNE1 inh 146%
CCc1c(O)nc(SCC(=O)Nc2nc3ccccc3s2)n(C2CCCCC2)c1=O	KCNQ1 block 7 | KCNQ1 block val inactive | CHO Tl flux inactive | KCNQ2 inh inactive | KCNQ1-KCNE1 inh inactive
COc1ccc(Cl)cc1NC(=S)NCCc1ccc(F)cc1	Kir21 inh -4.64, KCNQ1 block 6 | KCNQ1 block val 64.0 | CHO Tl flux inactive | KCNQ2 inh 114.0% | KCNQ1-KCNE1 inh 50.5%
Cn1c(COc2ccccc2)nnc1SCC(=O)Nc1ccc(N2CCOCC2)cc1	none
CC1Sc2ccc(S(=O)(=O)N3CCC(C(=O)Nc4ccc(Cl)cc4)CC3)cc2NC1=O (stereo not drawn)	KCNQ1 block 11 | KCNQ1 block val 144 | CHO Tl flux 0.38 | KCNQ2 inh 104% | KCNQ1-KCNE1 inh 168%
Cc1ccc(NC(=O)c2cc(C)n(-c3cccc(C)c3)c2C)cc1	none
S=C(Nc1ccccc1)Nc1cccc(Br)c1	KCNQ1 block 8 | KCNQ1 block val 60 | CHO Tl flux inactive | KCNQ2 inh inactive | KCNQ1-KCNE1 inh 60%
CC(C)CC(NS(=O)(=O)OCC(Cl)(Cl)Cl)c1ccccc1 (stereo not drawn)	KCNQ1 block 12 | KCNQ1 block val 56 | CHO Tl flux inactive | KCNQ2 inh 65% | KCNQ1-KCNE1 inh inactive
CC(NS(=O)(=O)c1ccc(Cl)c(Cl)c1)C(=O)OCC(=O)Nc1ccc2c(c1)OCO2 (stereo not drawn)	KCNQ1 block 6 | KCNQ1 block val inactive | CHO Tl flux inactive | KCNQ2 inh 62% | KCNQ1-KCNE1 inh inactive
COc1ccc(-c2cn[nH]c2-c2ccc(OCc3ccccc3F)cc2O)cc1OC	none
O=S(=O)(c1cccs1)N1CCC(CO)(Cc2ccc(Cl)cc2)CC1	none
O=C1C(Cl)=C(N2CCCCCC2)C(=O)N1c1ccc(Br)cc1	KCNQ1 block 6 | KCNQ1 block val 85.0 | CHO Tl flux inactive | KCNQ2 inh 101.3% | KCNQ1-KCNE1 inh 100.5%
COc1cc(OC)c(C(=O)/C=C/c2ccc(OCc3ccccc3)c(OC)c2)c(OC)c1	none
Cc1ccc(NC(=S)Nc2ccc(Br)cc2)cc1	KCNQ1 block 7 | KCNQ1 block val 48 | CHO Tl flux inactive | KCNQ2 inh inactive | KCNQ1-KCNE1 inh inactive
Cc1cnc(NC(=O)CC2OC(=O)c3ccccc32)s1 (stereo not drawn)	none (no result: hERG rescue, KCNQ1 act, KCNK9 block, Kir21 inh, KCNQ1 block)
CS(=O)(=O)N(CC(=O)NCCSCc1ccco1)c1ccc(Cl)cc1	none
S=C(Nc1cccc(Br)c1)c1ccccc1	none
